Reference: ChEMBL document CHEMBL4311951, “Potent and Preferential Degradation of CDK6 via Proteolysis Targeting Chimera Degraders” (J Med Chem, 2019)
Each block holds one compound with its values, some of them ahead of it. Calls of active or inactive are those of the source. The calls are words filed in the database; no cut-off is given here.

Columns and labels:
Daoy = experiment: Induction of cIAP-mediated CDK6 degradation in human DAOY cells at 1 uM after 24 hrs by immunoblot analysis; type: cell-based
Method in brief: (§1)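 Medulloblastoma DAOY cells treated 24 h with PROTACs at 1 μM; CDK6 levels then assessed by immunoblot. Palbociclib at 500 nM and 1 μM as positive control.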

Homo sapiens [1] = organism: Homo sapiens; experiment: Induction of cIAP-mediated CDK4 degradation in human U251 cells at 1 uM after 24 hrs by immunoblot analysis; type: cell-based
Homo sapiens [2] = organism: Homo sapiens; experiment: Induction of cIAP-mediated CDK6 degradation in human U251 cells at 1 uM after 24 hrs by immunoblot analysis; type: cell-based
[3] = target: Protein cereblon/Cyclin-dependent kinase 6 (Homo sapiens, UniProt Q00534+Q96SW2); experiment: Induction of CRBN-mediated CDK6 degradation in human U251 cells after 24 hrs by immunoblot analysis; type: cell-based
[4] = target: Protein cereblon/Cyclin-dependent kinase 4 (Homo sapiens, UniProt P11802+Q96SW2); experiment: Induction of CRBN-mediated CDK4 degradation in human U251 cells after 24 hrs by immunoblot analysis; type: cell-based
Chain of Protein cereblon/Cyclin-dependent kinase 4 (P11802 whole entry): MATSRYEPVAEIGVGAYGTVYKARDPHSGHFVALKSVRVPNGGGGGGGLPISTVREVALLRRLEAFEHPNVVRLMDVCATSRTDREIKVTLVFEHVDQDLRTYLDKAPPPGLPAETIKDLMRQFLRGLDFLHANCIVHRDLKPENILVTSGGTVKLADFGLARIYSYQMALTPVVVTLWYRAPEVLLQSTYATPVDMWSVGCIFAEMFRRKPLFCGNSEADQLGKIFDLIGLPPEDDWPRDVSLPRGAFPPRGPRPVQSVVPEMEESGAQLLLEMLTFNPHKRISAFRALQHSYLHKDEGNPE
Chain of Protein cereblon/Cyclin-dependent kinase 4 (Q96SW2 whole entry): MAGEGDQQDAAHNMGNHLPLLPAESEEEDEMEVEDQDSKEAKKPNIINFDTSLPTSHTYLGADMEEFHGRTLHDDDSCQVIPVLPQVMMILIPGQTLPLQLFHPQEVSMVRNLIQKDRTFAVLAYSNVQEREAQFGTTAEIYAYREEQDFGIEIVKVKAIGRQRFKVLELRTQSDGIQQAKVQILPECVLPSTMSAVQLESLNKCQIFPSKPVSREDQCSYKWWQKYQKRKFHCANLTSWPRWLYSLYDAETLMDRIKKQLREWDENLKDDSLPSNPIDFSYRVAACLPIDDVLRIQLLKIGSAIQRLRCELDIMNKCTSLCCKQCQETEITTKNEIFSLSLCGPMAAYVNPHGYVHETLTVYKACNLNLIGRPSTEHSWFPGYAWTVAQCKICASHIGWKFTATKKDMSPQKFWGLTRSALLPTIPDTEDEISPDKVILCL

[5] = target: T1, von Hippel-Lindau disease tumor suppressor/Cyclin-dependent kinase 6 (Homo sapiens) (UniProt Q00534+P40337); experiment: Induction of VHL-mediated CDK6 degradation in human DAOY cells at 1 uM after 24 hrs by immunoblot analysis; type: cell-based; method in brief: as §1
T1 sequence (P40337 whole entry, looked up): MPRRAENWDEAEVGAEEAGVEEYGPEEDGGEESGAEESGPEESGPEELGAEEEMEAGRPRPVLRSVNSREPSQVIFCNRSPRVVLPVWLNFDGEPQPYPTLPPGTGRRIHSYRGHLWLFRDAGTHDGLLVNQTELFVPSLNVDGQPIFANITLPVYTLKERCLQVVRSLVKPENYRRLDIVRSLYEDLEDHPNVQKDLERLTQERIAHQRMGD
T1 sequence (Q00534 whole entry, looked up): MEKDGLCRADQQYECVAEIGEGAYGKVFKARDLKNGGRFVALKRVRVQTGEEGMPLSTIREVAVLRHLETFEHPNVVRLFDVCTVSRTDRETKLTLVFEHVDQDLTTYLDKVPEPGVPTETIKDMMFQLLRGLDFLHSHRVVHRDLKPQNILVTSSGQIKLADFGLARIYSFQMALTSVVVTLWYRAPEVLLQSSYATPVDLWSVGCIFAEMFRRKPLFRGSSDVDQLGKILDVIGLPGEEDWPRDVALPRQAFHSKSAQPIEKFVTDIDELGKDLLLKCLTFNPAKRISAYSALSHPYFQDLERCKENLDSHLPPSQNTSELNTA

[6] = target: T1, von Hippel-Lindau disease tumor suppressor/Cyclin-dependent kinase 6 (Homo sapiens); experiment: Induction of VHL-mediated CDK6 degradation in human U251 cells at 1 uM after 24 hrs by immunoblot analysis; type: cell-based
[7] = target: von Hippel-Lindau disease tumor suppressor/Cyclin-dependent kinase 4 (Homo sapiens) (UniProt P11802+P40337); experiment: Induction of VHL-mediated CDK4 degradation in human U251 cells at 1 uM after 24 hrs by immunoblot analysis; type: cell-based
Chain of von Hippel-Lindau disease tumor suppressor/Cyclin-dependent kinase 4 (Homo sapiens) (P11802 2-303 limits assumed): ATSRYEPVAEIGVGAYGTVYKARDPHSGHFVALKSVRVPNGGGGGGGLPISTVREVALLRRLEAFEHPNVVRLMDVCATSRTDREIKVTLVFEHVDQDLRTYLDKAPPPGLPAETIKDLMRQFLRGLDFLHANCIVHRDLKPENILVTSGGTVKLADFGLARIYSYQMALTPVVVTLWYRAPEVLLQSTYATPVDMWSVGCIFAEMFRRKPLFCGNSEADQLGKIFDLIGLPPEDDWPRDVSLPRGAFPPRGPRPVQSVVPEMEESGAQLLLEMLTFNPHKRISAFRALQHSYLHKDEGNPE
Chain of von Hippel-Lindau disease tumor suppressor/Cyclin-dependent kinase 4 (Homo sapiens) (P40337 whole entry partner): as the sequence (P40337 whole entry, looked up) above

[8] = target: T2, E3 ubiquitin-protein ligase Mdm2/CDK6 (Homo sapiens) (UniProt Q00987+Q00534); experiment: Induction of MDM2-mediated CDK6 degradation in human DAOY cells at 1 uM after 24 hrs by immunoblot analysis; type: cell-based; method in brief: as §1
T2 sequence (Q00534 whole entry, looked up): as the sequence (Q00534 whole entry, looked up) above
T2 sequence (Q00987 whole entry, looked up): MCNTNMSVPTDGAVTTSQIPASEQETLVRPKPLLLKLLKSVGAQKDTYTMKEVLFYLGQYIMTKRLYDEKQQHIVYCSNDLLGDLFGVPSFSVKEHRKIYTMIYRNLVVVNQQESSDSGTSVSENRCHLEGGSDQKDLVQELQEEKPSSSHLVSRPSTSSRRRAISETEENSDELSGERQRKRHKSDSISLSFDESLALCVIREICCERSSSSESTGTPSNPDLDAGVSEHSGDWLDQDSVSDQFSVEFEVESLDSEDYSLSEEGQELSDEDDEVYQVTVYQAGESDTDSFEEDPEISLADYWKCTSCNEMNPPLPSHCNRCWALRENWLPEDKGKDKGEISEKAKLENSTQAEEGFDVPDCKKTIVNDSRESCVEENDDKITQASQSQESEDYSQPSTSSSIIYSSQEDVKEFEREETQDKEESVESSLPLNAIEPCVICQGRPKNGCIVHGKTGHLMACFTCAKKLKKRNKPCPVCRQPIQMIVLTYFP

[9] = target: T2, E3 ubiquitin-protein ligase Mdm2/CDK6 (Homo sapiens); experiment: Induction of MDM2-mediated CDK6 degradation in human U251 cells at 1 uM after 24 hrs by immunoblot analysis; type: cell-based
[10] = test system: E3 ubiquitin-protein ligase Mdm2/Cyclin-dependent kinase 4 (Homo sapiens); experiment: Induction of MDM2-mediated CDK4 degradation in human U251 cells at 1 uM after 24 hrs by immunoblot analysis
[11] = (§2) Antiproliferative activity against human Mino cells after 84 hrs by CCK8 assay; type: functional, cell-based
Method in brief: (§3)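 Suspension haematopoietic lines seeded in triplicate in 96-well plates; drug stock added immediately to the final concentrations. After 84 h culture, CCK-8 reagent added and absorbance at OD450 nm read after 2 h incubation.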

HL-60 = experiment: Antiproliferative activity against human HL60 cells after 84 hrs by CCK8 assay; type: functional, cell-based; method in brief: as §3
MM1.S = experiment: Antiproliferative activity against human MM1S cells after 84 hrs by CCK8 assay; type: functional, cell-based; method in brief: as §3
JeKo-1 = experiment: Antiproliferative activity against human JeKo1 cells after 84 hrs by CCK8 assay; type: functional, cell-based; method in brief: as §3
RPMI-8226 = experiment: Antiproliferative activity against human RPMI8226 cells after 84 hrs by CCK8 assay; type: functional, cell-based; method in brief: as §3
THP-1 = experiment: Antiproliferative activity against human THP1 cells after 84 hrs by CCK8 assay; type: functional, cell-based; method in brief: as §3
Homo sapiens [12] = organism: Homo sapiens; experiment: as §2; type: functional, cell-based; method in brief: as §3

Structure (SMILES): CC(=O)c1c(C)c2cnc(Nc3ccc(N4CCN(Cc5cn(CCOCCOCCOCCNC(=O)[C@H](CC(C)C)NC(=O)[C@@H](O)[C@H](N)Cc6ccccc6)nn5)CC4)cn3)nc2n(C2CCCC2)c1=O
Activity (Daoy): inactive | Activity (Homo sapiens [1]): inactive | Activity (Homo sapiens [2]): inactive

Activity [3]: inactive
Structure (SMILES): CN(C)C(=O)c1cc2cnc(Nc3ccc(N4CCN(Cc5cn(CCOCCNc6cccc7c6C(=O)N(C6CCC(=O)NC6=O)C7=O)nn5)CC4)cn3)nc2n1C1CCCC1 (configuration not stated)

Activity [3]: inactive
Structure (SMILES): CN(C)C(=O)c1cc2cnc(Nc3ccc(N4CCN(Cc5cn(CCOCCOCCOCCNc6cccc7c6C(=O)N(C6CCC(=O)NC6=O)C7=O)nn5)CC4)cn3)nc2n1C1CCCC1 (configuration not stated)

DC50 [4]: > 100 nM | DC50 [3]: 1.1 nM
Structure (SMILES): CC(=O)c1c(C)c2cnc(Nc3ccc(N4CCN(CC(=O)NCCOCCNc5cccc6c5C(=O)N(C5CCC(=O)NC5=O)C6=O)CC4)cn3)nc2n(C2CCCC2)c1=O (configuration not stated)

Activity [3]: inactive
Structure (SMILES): CN(C)C(=O)c1cc2cnc(Nc3ccc(N4CCN(Cc5cn(CCOCCOCCNc6cccc7c6C(=O)N(C6CCC(=O)NC6=O)C7=O)nn5)CC4)cn3)nc2n1C1CCCC1 (configuration not stated)

Structure (SMILES): CC(=O)c1c(C)c2cnc(Nc3ccc(N4CCN(Cc5cn(CCOCCOCCNC(=O)[C@H](CC(C)C)NC(=O)[C@@H](O)[C@H](N)Cc6ccccc6)nn5)CC4)cn3)nc2n(C2CCCC2)c1=O
Activity (Daoy): inactive | Activity (Homo sapiens [1]): inactive | Activity (Homo sapiens [2]): inactive

Activity [5]: inactive | Activity [6]: inactive | Activity [7]: inactive
Structure (SMILES): CC(=O)c1c(C)c2cnc(Nc3ccc(N4CCN(Cc5cn(CCOCCOCCOCCNC(=O)CCC(=O)N[C@H](C(=O)N6C[C@H](O)C[C@H]6C(=O)NCc6ccc(-c7scnc7C)cc6)C(C)(C)C)nn5)CC4)cn3)nc2n(C2CCCC2)c1=O

DC50 [4]: > 50 nM | DC50 [3]: 1.7 nM
Structure (SMILES): CC(=O)c1c(C)c2cnc(Nc3ccc(N4CCN(Cc5cn(CCCCCCc6cccc7c6C(=O)N(C6CCC(=O)NC6=O)C7=O)nn5)CC4)cn3)nc2n(C2CCCC2)c1=O (configuration not stated)

Activity [8]: inactive | Activity [9]: inactive | Activity [10]: inactive
Structure (SMILES): COc1ccc(C2=N[C@H](c3ccc(Cl)cc3)[C@H](c3ccc(Cl)cc3)N2C(=O)N2CCN(CC(=O)NCCOCCOCCOCCn3cc(CN4CCN(c5ccc(Nc6ncc7c(C)c(C(C)=O)c(=O)n(C8CCCC8)c7n6)nc5)CC4)nn3)C(=O)C2)c(OC(C)C)c1

Activity [8]: inactive | Activity [9]: inactive | Activity [10]: inactive
Structure (SMILES): COc1ccc(C2=N[C@H](c3ccc(Cl)cc3)[C@H](c3ccc(Cl)cc3)N2C(=O)N2CCN(CC(=O)NCCOCCOCCn3cc(CN4CCN(c5ccc(Nc6ncc7c(C)c(C(C)=O)c(=O)n(C8CCCC8)c7n6)nc5)CC4)nn3)CC2)c(OC(C)C)c1

DC50 [4]: > 500 nM | DC50 [3]: 130 nM
Structure (SMILES): Cc1nc2c(F)cc(-c3nc(Nc4ccc(CN5CCN(Cc6cn(CCOCCOCCNc7cccc8c7C(=O)N(C7CCC(=O)NC7=O)C8=O)nn6)CC5)cn4)ncc3F)cc2n1C(C)C (configuration not stated)

Activity [5]: inactive | Activity [6]: inactive | Activity [7]: inactive
Structure (SMILES): CC(=O)c1c(C)c2cnc(Nc3ccc(N4CCN(Cc5cn(CCOCCOCCNC(=O)CCC(=O)N[C@H](C(=O)N6C[C@H](O)C[C@H]6C(=O)NCc6ccc(-c7scnc7C)cc6)C(C)(C)C)nn5)CC4)cn3)nc2n(C2CCCC2)c1=O

Activity [5]: inactive | Activity [6]: inactive | Activity [7]: inactive
Structure (SMILES): CC(=O)c1c(C)c2cnc(Nc3ccc(N4CCN(Cc5cn(CCOCCOCCOCCOCCNC(=O)CCC(=O)N[C@H](C(=O)N6C[C@H](O)C[C@H]6C(=O)NCc6ccc(-c7scnc7C)cc6)C(C)(C)C)nn5)CC4)cn3)nc2n(C2CCCC2)c1=O

IC50 (MM1.S): 200 nM
Structure (SMILES): CC(=O)c1c(C)c2cnc(Nc3ccc(N4CCNCC4)cn3)nc2n(C2CCCC2)c1=O [PALBOCICLIB]
IC50 [11]: 45 nM | Activity (HL-60): Active | Activity (JeKo-1): Active | Activity (RPMI-8226): Active | Activity (THP-1): Active

DC50 [4]: > 100 nM | DC50 [3]: 81.6 nM
Structure (SMILES): CC(=O)c1c(C)c2cnc(Nc3ccc(N4CCN(Cc5cn(CCCCC#Cc6cccc7c6C(=O)N(C6CCC(=O)NC6=O)C7=O)nn5)CC4)cn3)nc2n(C2CCCC2)c1=O (configuration not stated)

Activity [5]: inactive | Activity [6]: inactive | Activity [7]: inactive
Structure (SMILES): CC(=O)c1c(C)c2cnc(Nc3ccc(N4CCN(Cc5cn(CCOCCNC(=O)CCC(=O)N[C@H](C(=O)N6C[C@H](O)C[C@H]6C(=O)NCc6ccc(-c7scnc7C)cc6)C(C)(C)C)nn5)CC4)cn3)nc2n(C2CCCC2)c1=O

Structure (SMILES): CC(=O)c1c(C)c2cnc(Nc3ccc(N4CCN(Cc5cn(CCOCCOCCOCCOCCNC(=O)[C@H](CC(C)C)NC(=O)[C@@H](O)[C@H](N)Cc6ccccc6)nn5)CC4)cn3)nc2n(C2CCCC2)c1=O
Activity (Daoy): inactive | Activity (Homo sapiens [1]): inactive | Activity (Homo sapiens [2]): inactive

Structure (SMILES): CCN1C(=O)CCC(N2C(=O)c3cccc(NCCOCCOCCn4cc(CN5CCN(c6ccc(Nc7ncc8c(C)c(C(C)=O)c(=O)n(C9CCCC9)c8n7)nc6)CC5)nn4)c3C2=O)C1=O (configuration not stated)
Activity (Homo sapiens [12]): inactive | Activity (HL-60): inactive | Activity (MM1.S): inactive | Activity (JeKo-1): inactive | Activity (RPMI-8226): inactive | Activity (THP-1): inactive

DC50 [4]: > 50 nM | DC50 [3]: 1.6 nM
Structure (SMILES): CC(=O)c1c(C)c2cnc(Nc3ccc(N4CCN(CCOCCOCCNc5cccc6c5C(=O)N(C5CCC(=O)NC5=O)C6=O)CC4)cn3)nc2n(C2CCCC2)c1=O (configuration not stated)

Structure (SMILES): CCN1C(=O)CCC(N2C(=O)c3cccc(NCCOCCn4cc(CN5CCN(c6ccc(Nc7ncc8c(C)c(C(C)=O)c(=O)n(C9CCCC9)c8n7)nc6)CC5)nn4)c3C2=O)C1=O (configuration not stated)
Activity (Homo sapiens [12]): inactive | Activity (HL-60): inactive | Activity (MM1.S): inactive | Activity (JeKo-1): inactive | Activity (RPMI-8226): inactive | Activity (THP-1): inactive

DC50 [4]: > 100 nM | DC50 [3]: 24.2 nM
Structure (SMILES): CC(=O)c1c(C)c2cnc(Nc3ccc(N4CCN(CC(=O)NCCOCCOCCNc5cccc6c5C(=O)N(C5CCC(=O)NC5=O)C6=O)CC4)cn3)nc2n(C2CCCC2)c1=O (configuration not stated)

DC50 [4]: > 500 nM | DC50 [3]: 146 nM
Structure (SMILES): Cc1nc2c(F)cc(-c3nc(Nc4ccc(CN5CCN(Cc6cn(CCOCCOCCOCCOCCNc7cccc8c7C(=O)N(C7CCC(=O)NC7=O)C8=O)nn6)CC5)cn4)ncc3F)cc2n1C(C)C (configuration not stated)

DC50 [4]: > 100 nM | DC50 [3]: 10.6 nM
Structure (SMILES): CC(=O)c1c(C)c2cnc(Nc3ccc(N4CCN(Cc5cn(CCCCCCNc6cccc7c6C(=O)N(C6CCC(=O)NC6=O)C7=O)nn5)CC4)cn3)nc2n(C2CCCC2)c1=O (configuration not stated)

Activity [8]: inactive | Activity [9]: inactive | Activity [10]: inactive
Structure (SMILES): COc1ccc(C2=N[C@H](c3ccc(Cl)cc3)[C@H](c3ccc(Cl)cc3)N2C(=O)N2CCN(CC(=O)NCCOCCn3cc(CN4CCN(c5ccc(Nc6ncc7c(C)c(C(C)=O)c(=O)n(C8CCCC8)c7n6)nc5)CC4)nn3)C(=O)C2)c(OC(C)C)c1

DC50 [4]: > 500 nM | DC50 [3]: 8.6 nM
Structure (SMILES): Cc1nc2c(F)cc(-c3nc(Nc4ccc(CN5CCN(Cc6cn(CCOCCNc7cccc8c7C(=O)N(C7CCC(=O)NC7=O)C8=O)nn6)CC5)cn4)ncc3F)cc2n1C(C)C (configuration not stated)

Structure (SMILES): CC(=O)c1c(C)c2cnc(Nc3ccc(N4CCN(Cc5cn(CCOCCNC(=O)[C@H](CC(C)C)NC(=O)[C@@H](O)[C@H](N)Cc6ccccc6)nn5)CC4)cn3)nc2n(C2CCCC2)c1=O
Activity (Daoy): inactive | Activity (Homo sapiens [1]): inactive | Activity (Homo sapiens [2]): inactive
